Results: ChEMBL document CHEMBL4118188, “A small diversity library of α-methyl amide analogs of sulindac for probing anticancer structure-activity relationships” (Bioorg Med Chem Lett, 2018)
pEC50: −log10 of the molar value.

Key:
Jurkat E6.1 = test: Growth inhibition of human Jurkat E6-1 cells measured after 72 hrs by Celltiter-Glo reagent based assay; assay type: functional, cell-based; settings: for EC50: jurkat e6.1; for pEC50: Homo sapiens, Jurkat E6.1, 72 h, read-out: EC50
Outline: (§1)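 Cell line sources: Raji is a Burkitt's lymphoma line (FAB L3); Jurkat E6-1 is an acute T-cell leukemia line; REH is a patient-derived precursor B-cell ALL line expressing only wild-type MLL and wild-type AF4; 697 was established from bone marrow of children with relapsed ALL; CPC300 derives from a mouse model of choroid plexus carcinoma.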

Raji = test: Growth inhibition of human Raji cells measured after 72 hrs by Celltiter-Glo reagent based assay; assay type: functional, cell-based; settings: for EC50: raji; for pEC50: Homo sapiens, Raji, 72 h, read-out: EC50; outline: as §1
REH = test: Growth inhibition of human REH cells measured after 72 hrs by CellTiter-Glo reagent based assay; assay type: functional, cell-based; settings: for EC50: reh; for pEC50: Homo sapiens, REH, 72 h, read-out: EC50; outline: as §1
PC-3 = test: Growth inhibition of human PC3 cells measured after 72 hrs by Celltiter-Glo reagent based assay; assay type: functional; settings: PC-3, 72 h
BJ = test: Growth inhibition of human BJ cells after 72 hrs by CellTiter-Glo reagent based assay; assay type: cell-based
MDA-MB-231 = test: Growth inhibition of human MDA-MB-231 cells measured after 96 hrs by Celltiter-Glo reagent based assay; assay type: functional; settings: MDA-MB-231, 96 h
[1] = Growth inhibition of human NALM16 cells measured after 72 hrs by Celltiter-Glo reagent based assay; assay type: functional; settings: for pEC50: Homo sapiens, NALM16, 72 h, read-out: EC50
[2] = Growth inhibition of mouse CPC300 cells measured after 72 hrs by Celltiter-Glo reagent based assay; assay type: functional; outline: as §1
697 = test: Growth inhibition of human 697 cells after 72 hrs by CellTiter-Glo reagent based assay; assay type: functional, cell-based; settings: for EC50: 697; for pEC50: Homo sapiens, 697, 72 h, read-out: EC50; outline: as §1
HT-29 = test: Growth inhibition of human HT-29 cells measured after 72 hrs by Celltiter-Glo reagent based assay; assay type: functional; settings: HT-29, 72 h

| EC50 (Jurkat E6.1) | EC50 (Raji) | pEC50 (Jurkat E6.1) | pEC50 (Raji) | Compound | EC50 (REH) | CC50 (PC-3) [µM] | pEC50 (BJ) | CC50 (MDA-MB-231) [µM] | pEC50 [1] | EC50 [2] | EC50 697 | CC50 (HT-29) [µM] | pEC50 (REH) | EC50 [1] | pEC50 697 |
| --- | --- | --- | --- | --- | --- | --- | --- | --- | --- | --- | --- | --- | --- | --- | --- |
| Not Active | Not Active |  |  | CSc1ccc(/C=C2/C(C)=C(C(C)C(=O)NCCN(C)C)c3cc(F)ccc32)cc1 (stereo not given) | Not Active | 5.07 | < 5.12 | 3.88 | 4.12 | Not Active | Not Active | 1.8 |  |  |  |
| Not Active | Not Active |  |  | CCN(CC)CCNC(=O)C(C)C1=C(C)/C(=C/c2ccc(SC)cc2)c2ccc(F)cc21 (stereo not given) |  | 6.21 | < 5.12 | 5.38 |  | Not Active | Not Active | 2.03 | 4.85 | Not Active |  |
| Not Active | Not Active |  |  | CSc1ccc(/C=C2/C(C)=C(C(C)C(=O)N(CCNC(C)C)C(C)C)c3cc(F)ccc32)cc1 (stereo not given) | Not Active | 3.91 | < 5.12 | 3.83 |  | Not Active | Not Active | 1.5 |  | Not Active |  |
| Not Active | Not Active |  |  | CSc1ccc(/C=C2/C(C)=C(C(C)C(=O)N(C)CCCN(C)C)c3cc(F)ccc32)cc1 (stereo not given) |  | 5.5 | < 5.12 | 4.11 |  | Not Active | Not Active | 2.12 | 4.42 | Not Active |  |
| Not Active | Not Active |  |  | CSc1ccc(/C=C2/C(C)=C(C(C)C(=O)N3CCN(c4ccncc4)CC3)c3cc(F)ccc32)cc1 (stereo not given) | Not Active | 4.68 | < 5.12 | 3.95 |  | Not Active |  | 2.2 |  | Not Active | 4.12 |
|  | Not Active | 4.12 |  | CSc1ccc(/C=C2/C(C)=C(C(C)C(=O)NCCN3CCCC3)c3cc(F)ccc32)cc1 (stereo not given) |  | 5.68 | < 5.12 | 5 |  | Not Active |  | 2.03 | 4.12 | Not Active | 4.12 |
| Not Active | Not Active |  |  | CCN(CC)CCCNC(=O)C(C)C1=C(C)/C(=C/c2ccc(SC)cc2)c2ccc(F)cc21 (stereo not given) | Not Active | 6.13 | < 5.12 | 4.23 |  | Not Active | Not Active | 2.17 |  | Not Active |  |
| Not Active | Not Active |  |  | CSc1ccc(/C=C2/C(C)=C(C(C)C(=O)N3CCN(CCN(C)C)CC3)c3cc(F)ccc32)cc1 (stereo not given) | Not Active | 5.98 | < 5.12 | 3.77 | 5.68 | Not Active | Not Active | 2.02 |  |  |  |
| Not Active |  |  | 4.35 | CSc1ccc(/C=C2/C(C)=C(C(C)C(=O)NCCN3CCNCC3)c3cc(F)ccc32)cc1 (stereo not given) |  | 5.91 | < 5.12 | 5.32 |  | Not Active | Not Active | 2.22 | 4.59 | Not Active |  |
| Not Active | Not Active |  |  | CSc1ccc(/C=C2/C(C)=C(C(C)C(=O)N(CCCNC(C)C)C(C)C)c3cc(F)ccc32)cc1 (stereo not given) | Not Active | 3.18 | < 5.12 | 2.91 | 5.82 | Not Active | Not Active | 1.26 |  |  |  |
|  |  | 5.11 | 4.89 | COc1cc(/C=C2/C(C)=C(C(C)C(=O)NCc3ccccc3)c3cc(F)ccc32)cc(OC)c1OC (stereo not given) |  | 4.92 | < 5.12 | 3.81 | 5.10 | Not Active |  | 2.77 | 5.15 |  | 5.21 |
| Not Active |  |  | > 9.42 | CCN(CCN(C)C)C(=O)C(C)C1=C(C)/C(=C/c2ccc(SC)cc2)c2ccc(F)cc21 (stereo not given) |  | 3.54 | < 5.12 | 3.18 |  | Not Active | Not Active | 1.13 | 5.00 | Not Active |  |
